# Rows were chosen to be rich in hits. Some 1.8% of all compounds tested hit in one or more screens of this group.
# NPY1 pot ag = NPY-Y1 receptor potentiators or agonists, primary screen, cell-based. Neuropeptide Y receptor type 1 (Homo sapiens), P25929. NPY-Y1 expressing cells, potentiator/agonist activation. activation, % at 3.6 µM. 220,000 tested, 0.37% active; in the data active = activation above about 33%, passing the limit was not always enough;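 also: cells stimulated with NPY at EC10 then isoproterenol at EC100; 0% = low agonist plus stimulus and 100% = saturating agonist plus stimulus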
# Target sequence (P25929 whole entry, looked up): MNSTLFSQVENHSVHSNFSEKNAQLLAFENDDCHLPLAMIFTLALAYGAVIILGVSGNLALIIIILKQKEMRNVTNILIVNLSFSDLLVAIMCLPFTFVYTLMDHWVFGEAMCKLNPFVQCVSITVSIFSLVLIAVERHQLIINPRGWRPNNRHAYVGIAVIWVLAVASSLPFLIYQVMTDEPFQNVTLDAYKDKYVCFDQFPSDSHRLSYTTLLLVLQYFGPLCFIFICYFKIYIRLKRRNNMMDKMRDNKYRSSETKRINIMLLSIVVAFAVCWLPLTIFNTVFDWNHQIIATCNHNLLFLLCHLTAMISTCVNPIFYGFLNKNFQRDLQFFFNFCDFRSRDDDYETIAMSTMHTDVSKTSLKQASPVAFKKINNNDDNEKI
# NPY-Y2 antag = NPY-Y2 receptor antagonists, primary screen, cell-based; 140,000 tested, 0.99% active; inhibition, % at 2.7 µM; AID 793, 2007; Neuropeptide Y receptor type 2 (Homo sapiens), P49146; NPY-Y2 expressing cells, antagonist mode; in the data active = inhibition above about 17%;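 also: 0% = vehicle with agonist challenge and 100% = reference antagonist with challenge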
# NPY Y1 blocker = NPY-Y1 receptor antagonists, primary screen, cell-based; 200,000 tested, 1% active; inhibition, % at 3.6 µM; AID 1040, 2008; Neuropeptide Y receptor type 1 (Homo sapiens), P25929; HEK293-CNG Y1 cells, membrane potential fluorescence; NPY at EC95, then isoproterenol;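 active = inhibition above the campaign mean inhibition of all tested compounds plus 3 SD, cut at about 20% in these data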;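 also: 0% = DMSO wells given NPY plus isoproterenol and 100% = isoproterenol alone without NPY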
#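 material = HEK293 cells with Y1 receptor plus CNG channel | also added = NPY 25 nM then isoproterenol 1 µM plus Ro 20-1724 25 µM | schedule = dye 3 h, compound 60 min room temperature, stimulation 45 min | measured by = membrane potential fluorescence | benchmarks = high control isoproterenol alone, low control NPY with isoproterenol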
# NPY2 pot ag = NPY-Y2 potentiators or agonists, primary screen, cell-based. Neuropeptide Y receptor type 2 (Homo sapiens), P49146. cells expressing NPY-Y2, potentiator/agonist read-out. activation, % at 3.6 µM. 220,000 tested, 0.45% active; in the data active = activation above about 27%;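 also: cells stimulated with NPY near EC25 plus isoproterenol at EC100; 0% = vehicle plus submaximal agonist and 100% = vehicle plus saturating agonist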
# NPY-Y1 antag ct = NPY-Y1 receptor antagonists, selectivity check, counter-screen for NPY-Y2 antagonist project, cell-based. shares compounds with NPY-Y2 antag. cell-based NPY-Y1 antagonism counterscreen. inhibition, % at 3.6 µM. 710 tested, 19% active. AID 1256, 2008; in the data active = inhibition above about 20%;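 also: cells challenged with NPY then isoproterenol with cAMP sensed through a CNG channel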
# NPY-Y2 ant conf = NPY-Y2 receptor antagonists, retest of hits, confirmation, HEK293-CNG cells, membrane potential fluorescence, triplicate | shares compounds with NPY-Y2 antag | HEK293 NPY-Y2 CNG channel | inhibition, % at 2.8 µM | 710 tested, 32% active | AID 1257, 2008;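 active = mean inhibition of triplicate wells above the hit cutoff set in the primary screen, cut at about 17% in these data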;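 also: 0% = DMSO with NPY challenge and 100% = BIIE0246 high control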
# An asterisk follows results filed as active; . = not tested or not shown.
SMILES,NPY1 pot ag,NPY-Y2 antag,NPY Y1 blocker,NPY2 pot ag,NPY-Y1 antag ct,NPY-Y2 ant conf
NC(=O)CSc1nnc(COc2ccccc2)n1N,2,.,.,-18,.,.
COc1cccc(NC(=O)C(c2ccccc2)N2CCCC2)c1 (stereo unspecified),-21,.,10,1,.,.
C/C(Cn1nnc([N+](=O)[O-])n1)=N\NC(=O)c1ccc(O)cc1O,-3,25*,-1,-1,-2,0
O=C(Nc1ccccc1)c1ccc(-c2ccc(Br)cc2)o1,-43,29*,14,-51,10,13
C/C(=N\NC(=O)C(=O)N/N=C(\C)c1cccc(O)c1)c1cccc(O)c1,-16,.,1,-7,.,.
O=C(C1CCN(Cc2ccc(Cl)cc2)CC1)N1CCN(C(c2ccccc2)c2ccccc2)CC1,-28,20*,3,-4,9,32*
CCN1/C(=C2\OC(=S)N(C)C2=O)Sc2ccccc21,11,20*,-1,5,-1,12
N#Cc1nc(COc2ccc(Cl)cc2Cl)oc1N1CCOCC1,-22,4,8,13,.,.
O=C(Cc1ccc(Cl)cc1)Nc1ccc(NC(=O)c2ccccc2)cc1,22,21*,11,10,0,2
NNC(=O)c1cc2c(ccc3ccccc32)o1,5,.,-2,-4,.,.
O=C(NC1CCCCCC1)c1ccc(S(=O)(=O)NCc2ccco2)cc1,-14,21*,17,-11,12,6
Cc1cc(C)n2ncc(C(=O)NC3CCCCC3)c2n1,9,.,3,3,.,.
CC(=O)NS(=O)(=O)c1ccc(NC(=O)NC2CCCCC2)cc1,19,1,0,-3,.,.
COc1ccc(C(=O)n2nc(C)c(Br)c2C)cc1,8,2,5,1,.,.
Cc1cccc(C)c1NC(=O)CCCSc1nnc(-c2ccc(Cl)cc2)n1-c1ccccc1,-9,18*,2,1,3,12
Cc1ccc2c(c1)-c1c(ssc1=S)C(C)(C)N2C(=O)CSc1nncn1C,10,2,-2,18,.,.
CCCOC(=O)COC(=O)c1ccccc1NC(=O)c1ccccc1,-70,23*,15,-11,16,9
CCOC(=O)Cn1c(S(=O)(=O)Cc2cccc(F)c2)nc(-c2ccccc2)c1-c1ccccc1,-18,19*,16,-12,17,9
O=C(Nc1ccc(Nc2ccccc2)cc1)C(Cl)Cl,13,-1,-6,4,.,.
O=C(COC(=O)C1CC2C=CC1C2)Nc1cccc(S(=O)(=O)N2CCOCC2)c1 (stereo unspecified),15,.,.,-22,.,.
COc1ccccc1C(c1nnnn1CCc1ccccc1)N1CCCCCC1 (stereo unspecified),7,26*,15,1,6,4
CCOC(=O)c1sc(NC(=O)c2noc3c2CCCC3)c(C(=O)OCC)c1C,3,-2,-5,-11,.,.
CCN(CC)S(=O)(=O)c1ccc(Cl)c(C(=O)Oc2cccnc2)c1,-10,4,7,-1,.,.
C=CCNC(=O)Nc1ccc(F)cc1F,-3,.,-6,10,.,.
COC(=O)c1sccc1NC(=S)N1CCN(c2ccccc2F)CC1,-7,18*,5,-16,13,11
SMILES,NPY1 pot ag,NPY-Y2 antag,NPY Y1 blocker,NPY2 pot ag,NPY-Y1 antag ct,NPY-Y2 ant conf
c1ccc(-c2nc(CSc3nnc(-c4cccs4)o3)cs2)cc1,0,20*,-3,2,15,20*
CCn1c(SCc2ccc(Cl)c(Cl)c2)nnc1C(C)NC(=O)c1ccc(OC)cc1 (stereo unspecified),-17,7,4,4,.,.
Cc1ccc(S(=O)(=O)NC(=O)CSc2nc3ccccc3s2)cc1,-21,20*,13,-25,12,14
N#Cc1nc(-c2ccco2)oc1N1CCOCC1,3,0,4,-22,.,.
O=C(Nc1ccc(Cl)cc1)c1csc(-c2ccccc2)n1,-50,20*,20,-45,20,23*
CCOC(=O)c1ccc(N2C(=O)c3n[nH]c(-c4ccco4)c3C2c2ccc([N+](=O)[O-])cc2)cc1 (stereo unspecified),-63,26*,19,-68,22*,17
OCCNc1nc(Cl)nc(NCc2ccco2)n1,1,.,7,-9,.,.
Cc1ccc(NC(=S)NC(=O)/C=C/c2ccco2)c(O)c1,-3,.,1,-7,.,.
CCCC(O)(CCC)C(=O)NN(C(=O)OC)c1ccccc1,-14,20*,15,-19,8,11
COc1ccc(NC(=O)CSc2nc3ccccc3c(=O)n2CCCN2CCCCC2)c(OC)c1,-45,24*,15,-13,14,20*
CC1(C)C(C=C(Cl)Cl)C1C(=O)N(Cc1ccccc1Cl)C1CCS(=O)(=O)C1 (stereo unspecified),6,5,2,6,.,.
Cc1cccc(-c2noc(-c3ccccc3C(=O)NCC3CCCO3)n2)c1 (stereo unspecified),-5,1,12,-14,.,.
Cc1ccc2cc(CCNC(=O)C(=O)c3c(C)[nH]c4ccccc34)c(=O)[nH]c2c1,-14,.,-6,9,.,.
CN(C)S(=O)(=O)N(CC(=O)Nc1ccc(F)c(F)c1)c1ccccc1,13,6,-2,-1,.,.
O=C(/C=C/c1ccc(F)cc1)NCCc1ccc2c(c1)OCCO2,-14,14,11,-20,.,.
N=c1c2c3c(sc2ncn1CCCO)CCCC3,-4,3,0,-9,.,.
O=C(CN(Cc1ccc2c(c1)OCO2)C(=O)CSc1nc2ccccc2o1)NC1CCCCC1,-4,17*,13,-17,16,19*
COc1ccc(OC)c(S(=O)(=O)N2CCN(c3ccccn3)CC2)c1,12,-1,-2,4,.,.
Cc1ccc(-c2cc(C(F)F)n3ncc(C(=O)NN4CCCCC4)c3n2)cc1,2,.,4,-12,.,.
COc1ccc(N(CC(=O)N/N=C/c2ccc(OC3CSC3)cc2)S(=O)(=O)c2ccccc2)cc1,17,21*,0,8,22*,54*
CCOc1ccc(-n2cc(C(=O)Nc3cccc(Cl)c3)c3cc(OC)c(OC)cc3c2=O)cc1,-62,18*,13,-30,12,20*
CCOC(=O)CSc1nc2c(sc3ccccc32)c(=O)n1CCCN1CCOCC1,-20,19*,14,-5,21*,15
COc1ccc(CCNC(=O)c2sc3ccccc3c2Cl)cc1OC,-10,26*,11,-16,11,11
COc1ccccc1/C=N/n1c(C)nnc1-n1nc(C)cc1C,-22,1,-2,-11,.,.
